Measured values taken from PMC11184607 (ACS Pharmacology & Translational Science, 2024).
Bridge positions count the residues as written; N and C are the ends. Square brackets hold non-standard residues; d marks the D form. Peptide text beside a SMILES is read from it. * marks the point of attachment. NMe2Val = CC(C)[C@@H](C(=O)*)N(C)C; NMeI = CC[C@H](C)[C@H](NC)C(=O)O; NMeT = CN[C@H](C(=O)O)[C@@H](C)O; NMeL = CN[C@@H](CC(C)C)C(=O)O; dHiv = CC(C)[C@@H](O)C(=O)O; NMeS = CN[C@@H](CO)C(=O)O; dNMeA = CN[C@H](C)C(=O)O

Tests used:
[1] = system: Gluc-U87 cells; test: Viability of adherent GLuc-U87 cells; assay type: cell-based, human; details: 0.3–300 nM
[2] = system: U87-MG GBM cells; test: Cell viability; assay type: cell-based, human; details: read-out: EC50, U87-MG cells; 72 h
Procedure, shortened: (§1)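 Cells are grown at 37 °C in 5% CO2. U87-MG and U251 are in MEM with 10% FBS, SF-268 in DMEM with 10% FBS, and SF-295 in RPMI 1640 with 10% FBS. HUVECs are pooled donors. Exposure is to the test compound (0.1 nM–1 μM) or 0.1% DMSO for 72 h. Viability is read by ATP luminescence as % of vehicle, n = 3 wells. […] comes from a logistic nonlinear fit over three independent comparisons.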

[3] = system: U251 GBM cells; test: Cell viability; assay type: cell-based, human; details: read-out: EC50, U251 cells; 72 h
Procedure, shortened: as §1

[4] = system: SF-268 GBM cells; test: Cell viability; assay type: cell-based, human; details: read-out: EC50, SF-268 cells; 72 h
Procedure, shortened: as §1

[5] = system: WT and mutant (R66I) Sec61α HCT116 colon cancer cells; test: Viability of WT versus Sec61α R66I mutant HCT116 cells; assay type: cell-based, human; details: 72 h and 6 days (3 + 3 day exposure)
[6] = system: HEK293FRT cells expressing WT or mutant (R66I) Sec61α; test: Viability of WT versus Sec61α R66I mutant HEK293 cells; assay type: cell-based, human; details: 72 h or 3 + 3 day exposure
Procedure, shortened: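 HEK293FRT cells carrying Sec61α R66I, with wild-type comparators, are grown in DMEM with 10% FBS, 6 mM L-glutamine and 1 mM pyruvate. They are exposed to increasing test compound concentrations or 0.1% DMSO for 72 h, or 3 + 3 days to avoid nutrient deprivation. ATP viability is read as % of vehicle, n = 3 wells. Logistic nonlinear fit; ≥3 independent experiments.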

[7] = system: BiP; test: Immunoblot of BiP expression; assay type: cell-based, human
[8] = system: Hsp70; test: Immunoblot of Hsp70 in U87-MG cells; assay type: cell-based, human; details: 1 30 nM, 2 1 μM, 24 h
Procedure, shortened: (§2)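 U87-MG cells in MEM with 10% FBS are exposed 24 h to test compound (30 nM or 1 μM) or 0.1% DMSO. Protein-matched lysates (BCA) are run on SDS-PAGE, transferred to PVDF and detected with HRP secondary. Signals are normalized to α-tubulin and expressed relative to control. Three independent experiments; one-way ANOVA then t-test.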

[9] = system: Hsp90; test: Immunoblot of Hsp90 in U87-MG cells; assay type: cell-based, human; details: 1 30 nM, 2 1 μM, 24 h
Procedure, shortened: as §2

[10] = system: GSC line 83; test: GSC neurosphere viability, 72 h, line 83; assay type: cell-based, human; details: read-out: EC50, GSC type 83
[11] = system: patient-derived GSCs (M120, MGG6, M76, GBM8, and 157); assay type: cell-based, human; details: read-out: EC50, viability of 5/6 GSC lines; 72 h
[12] = system: UPR markers (BiP, CHOP, sXBP1, GADD34, IRE1) mRNA; test: qPCR of ER stress; assay type: cell-based, human; details: 80 nM plus thapsigargin 300 nM, 24 h
Procedure, shortened: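 GSC neurospheres (MGG6, 83, M76, GBM8) are treated 24 h with test compound 80 nM, thapsigargin 300 nM, both together, or 0.1% DMSO. BiP, CHOP, sXBP1, GADD34 and IRE1 mRNA are measured by qPCR normalized to GAPDH and expressed as fold-change versus vehicle.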

[13] = system: GSC 157 neurospheres; test: Neurosphere morphology of GSC 157 by light microscopy; assay type: cell-based, human; details: 100 nM, 24 h, relative to control-treated cells
Procedure, shortened: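 Patient-derived GSC 157 cells are dissociated from tumour and expanded as neurospheres in medium with heparin 2 μg/mL, EGF 20 ng/mL and bFGF 10 ng/mL. Neurospheres receive test compound at 100 nM for 24 h. Morphology and neurosphere size are compared with control-treated cells.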

[14] = system: subcutaneous xenografts; details: unmodified natural product; cited from earlier work

CC[C@H](C)[C@H]1C(=O)N[C@@H](C)C(=O)N(C)[C@@H](CC(C)C)C(=O)N[C@@H](Cc2ccc(OC)cc2)C(=O)N(C)[C@H](C)C(=O)O[C@H](C)[C@H](N(C)C(=O)[C@H](CC(C)C)N(C)C(=O)[C@H](COC)N(C)C(=O)[C@H](OC(=O)[C@H](C(C)C)N(C)C)C(C)C)C(=O)N(C)[C@@H](COC)C(=O)N1C [compound 1, Coibamide A] (NMe2Val-[dHiv][NMeS](Me)[NMeL][NMeT][NMeS](Me)[NMeI]A[NMeL]Y(Me)[dNMeA]; ester 4-C)
Cell viability at 18 h [1]: no change in cell viability
EC50 [2]: 18 nM
EC50 [3]: > 700 nM
EC50 [4]: > 700 nM
Effect of Sec61α R66I mutation on cytotoxic response relative to WT HCT116 cells [5]: mild resistance
Response of mutant Sec61(R66I) HEK293 cells relative to WT [6]: resistant
BiP expression, GSC line 83 ([7]; 1 250 nM and 500 nM, 2 3 µM, 72 h): decrease
BiP protein expression, GSC MGG6 neurospheres and adherent U87-MG cells ([7]; immunoblot, 24 h): downregulation
Hsp70 expression [8]: upregulation
Hsp90 expression [9]: upregulation
EC50 [10]: ~100 nM
EC50 [11]: < 4 nM
Effect on thapsigargin-induced upregulation of all UPR markers, GSC line MGG6 [12]: almost completely abrogated
Change in neurosphere morphology [13]: reduction in neurosphere size
Safety after repeat dosing in mice bearing subcutaneous xenografts [14]: adverse safety profile
